Results reported in ChEMBL document CHEMBL4689842, “EUbOPEN Chemogenomics Library wave 1” (2021).

Tested on: HEK-293T
Test: Multiplex assay against HEK293T;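 for Population Tubulin-Different-Phenotype (%): share of the cells with healthy nuclei that show this phenotype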
Format: toxicity, cell-based
Details: human
In short: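 Cells stained live at seeding with Hoechst33342, BioTracker Green Microtubule Cytoskeleton Dye, MitoTracker Red and Annexin V Alexa Fluor 680 were imaged on a CQ1 microscope at 37°C and 5% CO2 after compound addition. Their classification by CellPathfinder machine-learning gating ran from Hoechst high-intensity objects versus normal cells, to healthy, pyknosed or fragmented nuclei among normal cells, to mitotic or apoptotic among pyknosed cells. Tubulin, mitochondrial-mass and membrane-permeability phenotypes are per cents of healthy-nucleus cells.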

[1] = 12 h, 1 µM, compound concentration 1 uM, replicate 1
[2] = 12 h, 1 µM, compound concentration 1 uM, replicate 2
[3] = 12 h, 10 µM, compound concentration 10 uM, replicate 1
[4] = 12 h, 10 µM, compound concentration 10 uM, replicate 2
[5] = 24 h, 1 µM, compound concentration 1 uM, replicate 1
[6] = 24 h, 1 µM, compound concentration 1 uM, replicate 2
[7] = 24 h, 10 µM, compound concentration 10 uM, replicate 1
[8] = 24 h, 10 µM, compound concentration 10 uM, replicate 2
[9] = 48 h, 1 µM, compound concentration 1 uM, replicate 1
[10] = 48 h, 1 µM, compound concentration 1 uM, replicate 2
[11] = 48 h, 10 µM, compound concentration 10 uM, replicate 1
[12] = 48 h, 10 µM, compound concentration 10 uM, replicate 2

Structure (SMILES): CC(C)NC(=O)N1CC[C@H](NC2=Nc3cc(F)ccc3N(CC(F)F)c3ccc(Cl)cc32)C1
- Population Apoptotic (%) [1]: 42%
- Population Fragmented Nuclei (%) [1]: 19%
- Population Healthy Nuclei (%) [1]: 34%
- Population Hoechst High Intensity Objects (%) [1]: 18%
- Population Membrane Permeable-Phenotype (%) [1]: 4%
- Population Mitochondria Different-Phenotype (%) [1]: 78%
- Population Mitotic Cells (%) [1]: 57%
- Population Normal (%) [1]: 81%
- Population Pyknosed Nuclei (%) [1]: 46%
- Population Tubulin-Different-Phenotype (%) [1]: 34%
- Total Cell Count [1]: 170
- Population Apoptotic (%) [2]: 8%
- Population Fragmented Nuclei (%) [2]: 4%
- Population Healthy Nuclei (%) [2]: 47%
- Population Hoechst High Intensity Objects (%) [2]: 3%
- Population Membrane Permeable-Phenotype (%) [2]: 13%
- Population Mitochondria Different-Phenotype (%) [2]: 24%
- Population Mitotic Cells (%) [2]: 91%
- Population Normal (%) [2]: 96%
- Population Pyknosed Nuclei (%) [2]: 47%
- Population Tubulin-Different-Phenotype (%) [2]: 25%
- Total Cell Count [2]: 304
- Population Apoptotic (%) [3]: 53%
- Population Fragmented Nuclei (%) [3]: 24%
- Population Healthy Nuclei (%) [3]: 38%
- Population Hoechst High Intensity Objects (%) [3]: 22%
- Population Membrane Permeable-Phenotype (%) [3]: 4%
- Population Mitochondria Different-Phenotype (%) [3]: 91%
- Population Mitotic Cells (%) [3]: 46%
- Population Normal (%) [3]: 77%
- Population Pyknosed Nuclei (%) [3]: 37%
- Population Tubulin-Different-Phenotype (%) [3]: 79%
- Total Cell Count [3]: 163
- Population Apoptotic (%) [4]: 20%
- Population Fragmented Nuclei (%) [4]: 6%
- Population Healthy Nuclei (%) [4]: 53%
- Population Hoechst High Intensity Objects (%) [4]: 5%
- Population Membrane Permeable-Phenotype (%) [4]: 10%
- Population Mitochondria Different-Phenotype (%) [4]: 48%
- Population Mitotic Cells (%) [4]: 79%
- Population Normal (%) [4]: 94%
- Population Pyknosed Nuclei (%) [4]: 40%
- Population Tubulin-Different-Phenotype (%) [4]: 57%
- Total Cell Count [4]: 170
- Population Apoptotic (%) [5]: 37%
- Population Fragmented Nuclei (%) [5]: 20%
- Population Healthy Nuclei (%) [5]: 39%
- Population Hoechst High Intensity Objects (%) [5]: 20%
- Population Membrane Permeable-Phenotype (%) [5]: 0%
- Population Mitochondria Different-Phenotype (%) [5]: 75%
- Population Mitotic Cells (%) [5]: 62%
- Population Normal (%) [5]: 79%
- Population Pyknosed Nuclei (%) [5]: 39%
- Population Tubulin-Different-Phenotype (%) [5]: 32%
- Total Cell Count [5]: 178
- Population Apoptotic (%) [6]: 15%
- Population Fragmented Nuclei (%) [6]: 4%
- Population Healthy Nuclei (%) [6]: 69%
- Population Hoechst High Intensity Objects (%) [6]: 3%
- Population Membrane Permeable-Phenotype (%) [6]: 8%
- Population Mitochondria Different-Phenotype (%) [6]: 13%
- Population Mitotic Cells (%) [6]: 84%
- Population Normal (%) [6]: 96%
- Population Pyknosed Nuclei (%) [6]: 25%
- Population Tubulin-Different-Phenotype (%) [6]: 25%
- Total Cell Count [6]: 367
- Population Apoptotic (%) [7]: 58%
- Population Fragmented Nuclei (%) [7]: 17%
- Population Healthy Nuclei (%) [7]: 32%
- Population Hoechst High Intensity Objects (%) [7]: 25%
- Population Membrane Permeable-Phenotype (%) [7]: 0%
- Population Mitochondria Different-Phenotype (%) [7]: 94%
- Population Mitotic Cells (%) [7]: 41%
- Population Normal (%) [7]: 74%
- Population Pyknosed Nuclei (%) [7]: 50%
- Population Tubulin-Different-Phenotype (%) [7]: 69%
- Total Cell Count [7]: 161
- Population Apoptotic (%) [8]: 37%
- Population Fragmented Nuclei (%) [8]: 9%
- Population Healthy Nuclei (%) [8]: 58%
- Population Hoechst High Intensity Objects (%) [8]: 2%
- Population Membrane Permeable-Phenotype (%) [8]: 6%
- Population Mitochondria Different-Phenotype (%) [8]: 71%
- Population Mitotic Cells (%) [8]: 62%
- Population Normal (%) [8]: 97%
- Population Pyknosed Nuclei (%) [8]: 32%
- Population Tubulin-Different-Phenotype (%) [8]: 61%
- Total Cell Count [8]: 169
- Population Apoptotic (%) [9]: 48%
- Population Fragmented Nuclei (%) [9]: 22%
- Population Healthy Nuclei (%) [9]: 37%
- Population Hoechst High Intensity Objects (%) [9]: 21%
- Population Membrane Permeable-Phenotype (%) [9]: 0%
- Population Mitochondria Different-Phenotype (%) [9]: 32%
- Population Mitotic Cells (%) [9]: 51%
- Population Normal (%) [9]: 78%
- Population Pyknosed Nuclei (%) [9]: 40%
- Population Tubulin-Different-Phenotype (%) [9]: 28%
- Total Cell Count [9]: 189
- Population Apoptotic (%) [10]: 17%
- Population Fragmented Nuclei (%) [10]: 5%
- Population Healthy Nuclei (%) [10]: 84%
- Population Hoechst High Intensity Objects (%) [10]: 3%
- Population Membrane Permeable-Phenotype (%) [10]: 4%
- Population Mitochondria Different-Phenotype (%) [10]: 4%
- Population Mitotic Cells (%) [10]: 82%
- Population Normal (%) [10]: 96%
- Population Pyknosed Nuclei (%) [10]: 10%
- Population Tubulin-Different-Phenotype (%) [10]: 25%
- Total Cell Count [10]: 580
- Population Apoptotic (%) [11]: 70%
- Population Fragmented Nuclei (%) [11]: 28%
- Population Healthy Nuclei (%) [11]: 39%
- Population Hoechst High Intensity Objects (%) [11]: 19%
- Population Membrane Permeable-Phenotype (%) [11]: 8%
- Population Mitochondria Different-Phenotype (%) [11]: 74%
- Population Mitotic Cells (%) [11]: 29%
- Population Normal (%) [11]: 80%
- Population Pyknosed Nuclei (%) [11]: 32%
- Population Tubulin-Different-Phenotype (%) [11]: 62%
- Total Cell Count [11]: 181
- Population Apoptotic (%) [12]: 48%
- Population Fragmented Nuclei (%) [12]: 8%
- Population Healthy Nuclei (%) [12]: 63%
- Population Hoechst High Intensity Objects (%) [12]: 2%
- Population Membrane Permeable-Phenotype (%) [12]: 5%
- Population Mitochondria Different-Phenotype (%) [12]: 46%
- Population Mitotic Cells (%) [12]: 51%
- Population Normal (%) [12]: 97%
- Population Pyknosed Nuclei (%) [12]: 28%
- Population Tubulin-Different-Phenotype (%) [12]: 61%
- Total Cell Count [12]: 219
